One may read the IC50 as the concentration needed to halve the response being measured. By Ki is commonly meant a measure of affinity in units of concentration, obtained from inhibition or displacement.

Data set [1] deals with SH-SY5Y. Briefly: cells. The class given is functional. The conditions noted are these: Homo sapiens.
In data set [2] the test system is SH-SY5Y. Briefly: cells. The class given is functional. To be noted: Homo sapiens. The source holds these as a separate data set.
The target in data set [3] is T1, Cholinesterase (Equus caballus, UniProt P81908). Briefly: Inhibition of equine serum BChE using butyrylthiocholine iodide as substrate by Ellman's method. (In general: In Ellman's method for cholinesterases, released thiocholine reacts with DTNB.)
Data set [4] can be described thus: Selectivity index, ratio of IC50 for human recombinant AChE expressed in HEK293 cells to IC50 for equine serum BChE. Format: cell-based. A digest of the protocol: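 Both enzymes were run by the same Ellman method: substrate 0.2–0.5 mM, DTNB 0.125 mM, 100 mM MOPS pH 8.0, 25 °C, read at 412 nm. IC50 came from dose–response curves, and selectivity = IC50(AChE)/IC50(BChE).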

Data set [5] deals with Amyloid-beta precursor protein (Homo sapiens) (UniProt P05067). As to the kind of experiment: Inhibition of human amyloid beta (1 to 42) self-induced aggregation assessed as Amyloid beta (1 to 42) aggregation at 10 uM incubated for 48 hrs by thioflavin T-based fluorescence assay (reference value: 100%). The arrangement: scale not given: the % may be the effect or the level left.

Data set [6] is described as follows: Cytotoxicity against mouse L929 cells assessed as cell viability at 10 uM incubated for 24 hrs by MTT assay (reference value: 100%). Format: cell-based. The conditions noted are these: read-out: Activity. Put shortly: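 L929 cells (ATCC CCL-1) seeded at 5000 per well, exposed to 10 μM compound for 24 h. MTT reagent was added, formazan dissolved in DMSO, and absorbance read at 570 and 690 nm. Viability is expressed relative to a non-treated control taken as 100%.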

The target of data set [7] is Amyloid-beta precursor protein (Homo sapiens) (UniProt P05067). As to the kind of experiment: Inhibition of human amyloid beta (1 to 42) self-induced aggregation assessed as Amyloid beta (1 to 42) aggregation at 100 uM incubated for 48 hrs by thioflavin T-based fluorescence assay (reference value: 100%). The arrangement: scale not given: the % may be the effect or the level left.

The target of data set [8] is T2, Acetylcholinesterase (Homo sapiens, UniProt P22303). As to the kind of experiment: Inhibition of human recombinant AChE expressed in HEK293 cells using acetylthiocholine iodide as substrate by Ellman's method.
The target of data set [9] is T1, Cholinesterase. Briefly: Partial non-competitive inhibition of equine serum BChE using butyrylthiocholine iodide as substrate by Dixon and slope replot analysis. Put shortly:
(§1)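 Ellman assay. Enzyme added last to a mix of thiocholine substrate (0.2–0.5 mM) and 0.125 mM DTNB in 100 mM MOPS pH 8.0 at 25 °C. Absorbance was followed at 412 nm. For kinetics, Dixon plots (1/v versus I) were built at inhibitor 0.5, 1, 10 and 100 μM and fitted with slope replots to get Ki. IC50 came from dose–response curves.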

Data set [10] deals with Cholinesterase (Equus caballus) (UniProt P81908). Briefly: Partial non-competitive inhibition of equine serum BChE assessed as decrease in Vmax with unchanged Km using butyrylthiocholine iodide as substrate by Dixon and slope replot analysis. Put shortly: as §1
In data set [11] the target is T2, Acetylcholinesterase. Briefly: Competitive inhibition of human recombinant AChE expressed in HEK293 cells using acetylthiocholine iodide as substrate by Dixon and slope replot analysis. A digest of the protocol: as §1

The source made the active and inactive calls. The calls are words filed in the database; no cut-off is given here.

T1 sequence (P81908 whole entry): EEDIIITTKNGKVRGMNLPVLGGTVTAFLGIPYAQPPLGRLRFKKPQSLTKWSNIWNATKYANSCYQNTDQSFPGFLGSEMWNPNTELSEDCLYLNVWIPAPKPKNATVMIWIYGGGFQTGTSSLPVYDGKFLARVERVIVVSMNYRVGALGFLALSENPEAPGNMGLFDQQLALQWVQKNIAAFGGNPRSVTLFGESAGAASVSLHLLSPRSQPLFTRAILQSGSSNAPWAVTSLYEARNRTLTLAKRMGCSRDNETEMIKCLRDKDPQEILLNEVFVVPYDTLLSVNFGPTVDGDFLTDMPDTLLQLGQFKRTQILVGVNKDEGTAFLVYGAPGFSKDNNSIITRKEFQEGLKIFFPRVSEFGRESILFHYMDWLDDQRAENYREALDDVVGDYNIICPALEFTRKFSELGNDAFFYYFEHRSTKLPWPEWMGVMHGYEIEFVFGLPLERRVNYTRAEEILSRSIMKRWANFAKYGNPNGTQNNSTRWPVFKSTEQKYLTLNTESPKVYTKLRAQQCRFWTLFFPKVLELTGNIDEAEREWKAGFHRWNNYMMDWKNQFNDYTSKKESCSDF
Amyloid-beta precursor protein (Homo sapiens), sequence (P05067 whole entry): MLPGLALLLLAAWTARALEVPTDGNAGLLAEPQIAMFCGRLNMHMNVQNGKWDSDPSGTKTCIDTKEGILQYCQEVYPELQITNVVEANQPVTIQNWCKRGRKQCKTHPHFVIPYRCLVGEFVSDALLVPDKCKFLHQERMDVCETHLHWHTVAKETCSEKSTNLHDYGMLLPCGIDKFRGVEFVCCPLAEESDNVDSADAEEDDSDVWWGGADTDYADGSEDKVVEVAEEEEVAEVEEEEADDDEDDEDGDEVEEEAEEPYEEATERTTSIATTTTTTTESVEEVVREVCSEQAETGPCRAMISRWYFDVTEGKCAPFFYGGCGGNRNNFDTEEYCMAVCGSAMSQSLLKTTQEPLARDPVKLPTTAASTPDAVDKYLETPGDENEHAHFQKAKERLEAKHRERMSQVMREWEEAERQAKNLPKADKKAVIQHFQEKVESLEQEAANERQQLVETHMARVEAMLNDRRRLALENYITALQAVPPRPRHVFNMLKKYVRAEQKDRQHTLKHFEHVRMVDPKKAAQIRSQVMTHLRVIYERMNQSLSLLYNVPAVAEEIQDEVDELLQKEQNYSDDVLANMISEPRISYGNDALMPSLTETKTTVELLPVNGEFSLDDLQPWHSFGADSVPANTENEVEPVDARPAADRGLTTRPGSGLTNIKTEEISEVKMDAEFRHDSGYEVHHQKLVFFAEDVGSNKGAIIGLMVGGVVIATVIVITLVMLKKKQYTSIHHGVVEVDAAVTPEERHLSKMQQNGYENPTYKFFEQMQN
T2 sequence (P22303 whole entry): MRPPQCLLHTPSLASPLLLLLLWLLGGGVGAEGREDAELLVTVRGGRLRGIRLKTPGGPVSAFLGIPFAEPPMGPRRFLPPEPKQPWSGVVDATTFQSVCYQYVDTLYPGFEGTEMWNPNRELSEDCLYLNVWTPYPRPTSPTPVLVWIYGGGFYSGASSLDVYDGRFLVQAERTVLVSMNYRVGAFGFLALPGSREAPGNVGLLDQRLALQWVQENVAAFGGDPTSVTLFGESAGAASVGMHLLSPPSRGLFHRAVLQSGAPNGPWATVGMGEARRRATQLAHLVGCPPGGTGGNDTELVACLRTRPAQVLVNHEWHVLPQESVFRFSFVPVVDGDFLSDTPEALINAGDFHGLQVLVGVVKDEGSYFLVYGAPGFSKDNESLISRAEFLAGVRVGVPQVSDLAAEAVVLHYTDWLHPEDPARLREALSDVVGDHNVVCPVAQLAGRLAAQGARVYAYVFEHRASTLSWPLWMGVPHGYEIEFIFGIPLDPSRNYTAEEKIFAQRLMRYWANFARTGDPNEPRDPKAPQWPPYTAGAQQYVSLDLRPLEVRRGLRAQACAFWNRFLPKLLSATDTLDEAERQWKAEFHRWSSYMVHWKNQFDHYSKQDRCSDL
Cholinesterase (Equus caballus), sequence (P81908 whole entry): as the sequence (P81908 whole entry) above

For the compound `COc1cc2c(cc1OC)C(=O)C(CC1CCN(Cc3ccccc3)CC1)C2` (stereo unspecified) [DONEPEZIL], the values for the viability at 10 µM in the data set with SH-SY5Y [1] and in the data set on SH-SY5Y [2] were 62.5% and 69%, respectively.
Consider `COc1ccc(C2=NN(C(C)=O)C(c3ccc(N4CCC(Cc5ccccc5)CC4)cc3)C2)cc1OC` (stereo unspecified), for which the figures for the IC50 against Cholinesterase [3] and at Acetylcholinesterase [8] were 2.1 µM and 20.1 µM, respectively. The figures for the viability at 10 µM in the data set on SH-SY5Y [1] and in the data set on SH-SY5Y [2] were 83.5% and 84.4%, respectively. In data set [4], the Ratio IC50 is 9.8. For the same compound, the Activity in data set [5] is 82.2%; in [7] it was 86.4%. The viability at 24 h, 10 µM in data set [6] amounted to 101%.
As for `COc1ccc(C2=NN(C(C)=O)C(c3ccc(-n4cnc5ccccc54)cc3)C2)cc1OC` (stereo unspecified), the IC50 against Cholinesterase [3] came to 254 µM; at Acetylcholinesterase [8] it was 319 µM. In addition, the Ratio IC50 in [4] is 1.2.
As for `CO[C@H]1/C=C/O[C@@]2(C)Oc3c(C)c(O)c4c(O)c(c(/C=N/N5CCN(C)CC5)c(O)c4c3C2=O)NC(=O)/C(C)=C\C=C\[C@H](C)[C@H](O)[C@@H](C)[C@@H](O)[C@@H](C)[C@H](OC(C)=O)[C@@H]1C`, the Activity in [7] stood at 48.4%.
Turning to `CCN1CCN(c2ccc(C3CC(c4ccc(OC)c(OC)c4)=NN3C(C)=O)cc2)CC1` (stereo unspecified), the IC50 on Cholinesterase [3] turned out to be 0.5 µM; at Acetylcholinesterase [8], 47.9 µM. In addition, the viability at 10 µM in the data set with SH-SY5Y [1] worked out at 67.9%; with SH-SY5Y [2] it was 87.4%. Further, in [4], the Ratio IC50 came out at 104. Also, on Cholinesterase [9], affinity was put at a Ki of 2.22 µM. Further, the inhibition entry in data set [10] is “Active”. The viability at 24 h, 10 µM in data set [6] was 89.2%. Further, the Activity in data set [7] worked out at 83.4%.
For `COc1ccc(C2=NN(C(C)=O)C(c3ccc(N4CCN(c5ccccc5)CC4)cc3)C2)cc1OC` (stereo unspecified), the half-inhibitory concentration (IC50) at Cholinesterase [3] was determined as 1900 µM; on Acetylcholinesterase [8], 295 µM. In addition, the Ratio IC50 in [4] is 0.2.
Regarding `COc1ccc(C2=NN(C(C)=O)C(c3ccc(-n4cncn4)cc3)C2)cc1OC` (stereo unspecified), the IC50 was 27.5 µM against Cholinesterase [3] and 955 µM at Acetylcholinesterase [8]. The Ratio IC50 in data set [4] was 34.8.
Regarding `COc1ccc(C2=NN(C(C)=O)C(c3ccc(-n4ccnc4)cc3)C2)cc1OC` (stereo unspecified), the IC50 came to 32.7 µM against Cholinesterase [3] and 206 µM at Acetylcholinesterase [8]. In data set [4], the Ratio IC50 came to 6.3.
As to `COc1ccc(C2=NN(C(C)=O)C(c3ccc(N4CCN(Cc5ccccc5)CC4)cc3)C2)cc1OC` (stereo unspecified), the IC50 against Cholinesterase [3] is 0.5 µM; at Acetylcholinesterase [8], 62.8 µM. The results for the viability at 10 µM with SH-SY5Y [1] and with SH-SY5Y [2] were 69.3% and 87%, respectively. In addition, the Ratio IC50 in data set [4] is 128. Moreover, in [6], the viability at 24 h, 10 µM worked out at 93.3%. In addition, the Activity in [7] amounted to 89.8%.
Consider `COc1ccc(C2=NN(C(C)=O)C(c3ccc(N4CCN(Cc5ccccc5)CC4)cc3)C2)cc1` (stereo unspecified), for which the half-maximal inhibitory concentration (IC50) against Cholinesterase [3] was determined as 137 µM; on Acetylcholinesterase [8], 100 µM. Further, the Ratio IC50 in [4] is 0.7.
As for `COc1ccc(C2=NN(C(C)=O)C(c3ccc(N4CCN(C)CC4)cc3)C2)cc1OC` (stereo unspecified), the concentration for half-maximal inhibition (IC50) stood at 6 µM on Cholinesterase [3] and 6.5 µM at Acetylcholinesterase [8]. Besides, the viability at 10 µM with SH-SY5Y [1] turned out to be 95.6%; in the data set on SH-SY5Y [2], 93.6%. Further, in data set [4], the Ratio IC50 stood at 1.1. Further, in data set [6], the viability at 24 h, 10 µM turned out to be 93.3%. In addition, the Ki on Acetylcholinesterase [11] turned out to be 0.63 µM. The Activity in data set [7] was determined as 72.6%.
As to `CCN1CCN(c2ccc(C3CC(c4ccc(OC)cc4)=NN3C(C)=O)cc2)CC1` (stereo unspecified), the 50% inhibitory concentration (IC50) at Cholinesterase [3] was 217 µM; on Acetylcholinesterase [8], 221 µM. For the same compound, in data set [4], the Ratio IC50 came out at 1.
Turning to `COc1ccc(C2=NN(C(C)=O)C(c3ccc(N4CCC(C)CC4)cc3)C2)cc1OC` (stereo unspecified), the figures for the half-inhibitory concentration (IC50) against Cholinesterase [3] and at Acetylcholinesterase [8] were 3.9 µM and 77.4 µM, respectively. Besides, the viability at 10 µM in the data set with SH-SY5Y [1] is 78.4%; in the data set with SH-SY5Y [2], 81.1%. In addition, the Ratio IC50 in [4] turned out to be 19.9. In addition, the Activity is 80.6% in data set [5] and 63.4% in data set [7]. The viability at 24 h, 10 µM in data set [6] is 95.4%.

The record behind these values is ChEMBL document CHEMBL4334423, “Synthesis, molecular docking, and biological evaluation of novel 2-pyrazoline derivatives as multifunctional agents for the treatment of Alzheimer's disease” (Medchemcomm, 2019).
